Measured values published in ChEMBL document CHEMBL3603803, “Design and synthesis of dithiocarbamate linked β-carboline derivatives: DNA topoisomerase II inhibition with DNA binding and apoptosis inducing ability” (Bioorg Med Chem, 2015).
Calls of active or inactive are those of the source. The rule behind the calls is not given here.

Assays:
DU-145 [1] = assay: Cell cycle arrest in human DU145 cells assessed as accumulation at G0/G1 phase at 1 uM after 48 hrs by propidium iodide staining-based flow cytometric analysis (reference value: 85.94%); assay type: functional
HeLa = assay: Cytotoxicity against human HeLa cells after 48 hrs by MTT assay; assay type: functional, cell-based
Outline: (§1)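 Human cancer cell lines (A549 lung, MCF-7 breast, DU-145 prostate, HeLa cervical) exposed to compounds for 48 h; 50% inhibitory concentration derived, average of three individual experiments; doxorubicin reference agent.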

Calf thymus DNA [2] = assay: Induction of DNA intercalation of calf thymus DNA at 10 uM by spectrofluorimetric analysis; assay type: nucleic-acid assay; conditions: Bos taurus
Outline: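 Fluorescence titration: CT-DNA added to compound solution and quenching of compound emission peak monitored (617 or 567 nm, depending on compound).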

DU-145 [3] = assay: Induction of apoptosis in human DU145 cells assessed as necrotic cells at 1 uM after 48 hrs by annexin V-FITC/propidium iodide staining-based flow cytometric analysis (reference value: 0.1%); assay type: functional
DU-145 [4] = assay: Induction of apoptosis in human DU145 cells assessed as late apoptotic cells at 0.5 uM after 48 hrs by annexin V-FITC/propidium iodide staining-based flow cytometric analysis (reference value: 1.52%); assay type: functional
DU-145 [5] = assay: Cell cycle arrest in human DU145 cells assessed as accumulation at G2/M phase at 0.5 uM after 48 hrs by propidium iodide staining-based flow cytometric analysis (reference value: 1.97%); assay type: functional
Calf thymus DNA [6] = assay: Stabilization of calf thymus DNA at 1:1 DNA to compound molar ratio by CD spectroscopic analysis; assay type: nucleic-acid assay; conditions: Bos taurus
Outline: (§2)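 CD spectra of CT-DNA with compound added at 10 µM to equal CT-DNA concentration (1:1), then raised to 1:2 DNA:ligand; positive band at 275 nm monitored.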

DU-145 [7] = assay: Cell cycle arrest in human DU145 cells assessed as accumulation at subG1 phase at 0.5 uM after 48 hrs by propidium iodide staining-based flow cytometric analysis (reference value: 6.52%); assay type: functional
DU-145 [8] = assay: Induction of apoptosis in human DU145 cells assessed as necrotic cells at 0.5 uM after 48 hrs by annexin V-FITC/propidium iodide staining-based flow cytometric analysis (reference value: 0.1%); assay type: functional
DU-145 [9] = assay: Cell cycle arrest in human DU145 cells assessed as accumulation at subG1 phase at 1 uM after 48 hrs by propidium iodide staining-based flow cytometric analysis (reference value: 6.52%); assay type: functional
DU-145 [10] = assay: Induction of apoptosis in human DU145 cells assessed as wrinkled cells at 0.5 uM after 48 hrs by Hoechst 33258 staining-based confocal microscopic analysis; assay type: functional, cell-based
Outline: (§3)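 Hoechst H33258 staining of treated DU-145 cells at 0.5 µM; apoptotic cells (apoptotic bodies, condensation, nuclear fragmentation) counted by manual field quantification under the microscope, compared with control.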

[11] = biological target: T1, DNA topoisomerase II (Homo sapiens) (UniProt P11388+Q02880); assay: Interfacial poisoning activity at DNA-topoisomerase 2 (unknown origin) using catenated kDNA as substrate assessed as linear DNA formation at 1 to 100 uM after 30 mins by agarose gel electrophoresis; assay type: protein assay
Outline: (§4)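 Catenated DNA incubated with topo II and compound at 1, 10 and 100 µM; gel products scored for linear DNA (poison type) versus nicked circular/relaxed DNA retained in wells (catalytic inhibitor type); etoposide at 1, 10, 100 µM as control.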

DU-145 [12] = assay: Induction of apoptosis in human DU145 cells assessed as viable cells at 0.5 uM after 48 hrs by annexin V-FITC/propidium iodide staining-based flow cytometric analysis (reference value: 97.95%); assay type: functional; conditions: DU-145, 48 h, read-out: Activity
DU-145 [13] = assay: Induction of apoptosis in human DU145 cells assessed as DNA fragmented cells at 0.5 uM after 48 hrs by Hoechst 33258 staining-based confocal microscopic analysis; assay type: functional, cell-based; outline: as §3
Calf thymus DNA [14] = assay: Binding affinity to calf thymus DNA surface at 1 uM by UV-vis spectrophotometric analysis; assay type: nucleic-acid assay; conditions: Bos taurus
Calf thymus DNA [15] = assay: Induction of DNA intercalation of calf thymus DNA at 1 uM by UV-vis spectrophotometric analysis; assay type: nucleic-acid assay; conditions: Bos taurus
DU-145 [16] = assay: Cell cycle arrest in human DU145 cells assessed as accumulation at S phase at 0.5 uM after 48 hrs by propidium iodide staining-based flow cytometric analysis (reference value: 4.02%); assay type: functional
A549 = assay: Cytotoxicity against human A549 cells after 48 hrs by MTT assay; assay type: functional, cell-based; conditions: A549, 48 h; outline: as §1
DU-145 [17] = assay: Induction of apoptosis in human DU145 cells assessed as viable cells at 1 uM after 48 hrs by annexin V-FITC/propidium iodide staining-based flow cytometric analysis (reference value: 97.95%); assay type: functional; conditions: DU-145, 48 h, read-out: Activity
DU-145 [18] = assay: Induction of apoptosis in human DU145 cells assessed as late apoptotic cells at 1 uM after 48 hrs by annexin V-FITC/propidium iodide staining-based flow cytometric analysis (reference value: 1.52%); assay type: functional
DU-145 [19] = assay: Cytotoxicity against human DU145 cells after 48 hrs by MTT assay; assay type: functional, cell-based; conditions: DU-145, 48 h; outline: as §1
DU-145 [20] = assay: Cell cycle arrest in human DU145 cells assessed as accumulation at G0/G1 phase at 0.5 uM after 48 hrs by propidium iodide staining-based flow cytometric analysis (reference value: 85.94%); assay type: functional
DU-145 [21] = assay: Induction of apoptosis in human DU145 cells assessed as early apoptotic cells at 0.5 uM after 48 hrs by annexin V-FITC/propidium iodide staining-based flow cytometric analysis (reference value: 0.43%); assay type: functional
DU-145 [22] = assay: Cell cycle arrest in human DU145 cells assessed as accumulation at G2/M phase at 1 uM after 48 hrs by propidium iodide staining-based flow cytometric analysis (reference value: 1.97%); assay type: functional
MCF7 = assay: Cytotoxicity against human MCF7 cells after 48 hrs by MTT assay; assay type: functional, cell-based; conditions: MCF7, 48 h; outline: as §1
DU-145 [23] = assay: Cell cycle arrest in human DU145 cells assessed as accumulation at S phase at 1 uM after 48 hrs by propidium iodide staining-based flow cytometric analysis (reference value: 4.02%); assay type: functional
DU-145 [24] = assay: Induction of apoptosis in human DU145 cells assessed as early apoptotic cells at 1 uM after 48 hrs by annexin V-FITC/propidium iodide staining-based flow cytometric analysis (reference value: 0.43%); assay type: functional
Calf thymus DNA [25] = assay: Stabilization of calf thymus DNA at 1:2 DNA to compound molar ratio by CD spectroscopic analysis; assay type: nucleic-acid assay; conditions: Bos taurus; outline: as §2
[26] = biological target: T1, DNA topoisomerase II (Homo sapiens); assay: Inhibition of DNA-topoisomerase 2 catalytic activity (unknown origin) using catenated kDNA as substrate assessed as formation of nicked circular and relaxed DNA at 1 to 100 uM after 30 mins by agarose gel electrophoresis; assay type: protein assay; outline: as §4

Row | Activity (Calf thymus DNA [2]) | Activity (Calf thymus DNA [6]) | Activity (Calf thymus DNA [14]) | Activity (Calf thymus DNA [15]) | SMILES | Activity (DU-145 [1]) [%] | IC50 (HeLa) [nM] | Activity (DU-145 [3]) [%] | Activity (DU-145 [4]) [%] | Activity (DU-145 [5]) [%] | Activity (DU-145 [7]) [%] | Activity (DU-145 [8]) [%] | Activity (DU-145 [9]) [%] | Activity (DU-145 [10]) | viability at 0.5 µM (DU-145 [12]) [%] | Activity (DU-145 [13]) | Activity (DU-145 [16]) [%] | IC50 (A549) [nM] | viability at 1 µM (DU-145 [17]) [%] | Activity (DU-145 [18]) [%] | IC50 (DU-145 [19]) [nM] | other results
1 | Active | Active | Active | Active | CSC(=S)NCc1cc2c3ccccc3n(C)c2c(-c2ccc(C(F)(F)F)cc2)n1 | 70.81 | 1470 | 1.65 | 13.7 | 3.73 | 10.12 | 0.93 | 18.6 | Active | 81.5 | Active | 5.18 | 3540 | 75 | 21.19 | 790 | Activity [11]: Active; Activity (DU-145 [20]): 78.9%; Activity (DU-145 [21]): 3.82%; Activity (DU-145 [22]): 5.36%; IC50 (MCF7): 1090 nM; Activity (DU-145 [23]): 5.31%; Activity (DU-145 [24]): 2.18%; Activity (Calf thymus DNA [25]): Active
2 | Active | Active | Active | Active | CSC(=S)NCc1cc2c([nH]c3ccccc32)c(-c2ccc(F)cc2)n1 | 75.52 | 3460 | 0.96 | 4.17 | 1.98 | 7.34 | 0.14 | 15.61 | Active | 94.6 | Active | 3.36 | 4360 | 80 | 14.68 | 1340 | inhibition [26]: Active; Activity (DU-145 [20]): 84.83%; Activity (DU-145 [21]): 1.07%; Activity (DU-145 [22]): 2.33%; IC50 (MCF7): 2450 nM; Activity (DU-145 [23]): 3.34%; Activity (DU-145 [24]): 4.4%; Activity (Calf thymus DNA [25]): Active
